Assay results reported in ChEMBL document CHEMBL5500351, “Active site-directed probes targeting dipeptidyl peptidases 8 and 9” (Eur J Med Chem, 2024).
pIC50: −log10 of the molar value.

Tests used:
[1] = target: T1, Prolyl endopeptidase FAP (Homo sapiens, UniProt Q12884); assay: Inhibition of recombinant human FAP
T1 sequence (Q12884 whole entry): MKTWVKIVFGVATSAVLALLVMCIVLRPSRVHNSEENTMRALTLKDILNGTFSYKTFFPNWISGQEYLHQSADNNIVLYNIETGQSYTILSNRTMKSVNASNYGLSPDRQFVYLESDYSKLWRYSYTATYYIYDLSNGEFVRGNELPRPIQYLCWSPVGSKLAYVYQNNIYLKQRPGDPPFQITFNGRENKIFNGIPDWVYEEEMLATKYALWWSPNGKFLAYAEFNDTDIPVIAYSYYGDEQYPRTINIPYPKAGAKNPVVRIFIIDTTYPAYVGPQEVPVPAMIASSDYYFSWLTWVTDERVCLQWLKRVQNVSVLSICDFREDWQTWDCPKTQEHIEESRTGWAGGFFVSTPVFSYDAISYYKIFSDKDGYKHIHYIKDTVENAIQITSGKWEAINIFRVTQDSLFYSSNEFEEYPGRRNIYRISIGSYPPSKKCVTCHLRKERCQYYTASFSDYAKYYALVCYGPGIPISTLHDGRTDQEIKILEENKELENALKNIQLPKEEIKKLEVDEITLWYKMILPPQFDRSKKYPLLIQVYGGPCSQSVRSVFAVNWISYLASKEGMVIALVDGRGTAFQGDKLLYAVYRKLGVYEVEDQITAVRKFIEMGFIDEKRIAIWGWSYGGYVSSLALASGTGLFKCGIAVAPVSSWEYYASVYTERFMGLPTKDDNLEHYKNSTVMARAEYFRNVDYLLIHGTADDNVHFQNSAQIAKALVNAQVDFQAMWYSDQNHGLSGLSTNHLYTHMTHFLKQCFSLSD
Outline: (§1)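 IC50 reported as the mean ± standard deviation of three independent determinations against each protease.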

[2] = target: T2, Prolyl endopeptidase (Homo sapiens, UniProt P48147); assay: Inhibition of recombinant human PREP; outline: as §1
T2 sequence (P48147 whole entry): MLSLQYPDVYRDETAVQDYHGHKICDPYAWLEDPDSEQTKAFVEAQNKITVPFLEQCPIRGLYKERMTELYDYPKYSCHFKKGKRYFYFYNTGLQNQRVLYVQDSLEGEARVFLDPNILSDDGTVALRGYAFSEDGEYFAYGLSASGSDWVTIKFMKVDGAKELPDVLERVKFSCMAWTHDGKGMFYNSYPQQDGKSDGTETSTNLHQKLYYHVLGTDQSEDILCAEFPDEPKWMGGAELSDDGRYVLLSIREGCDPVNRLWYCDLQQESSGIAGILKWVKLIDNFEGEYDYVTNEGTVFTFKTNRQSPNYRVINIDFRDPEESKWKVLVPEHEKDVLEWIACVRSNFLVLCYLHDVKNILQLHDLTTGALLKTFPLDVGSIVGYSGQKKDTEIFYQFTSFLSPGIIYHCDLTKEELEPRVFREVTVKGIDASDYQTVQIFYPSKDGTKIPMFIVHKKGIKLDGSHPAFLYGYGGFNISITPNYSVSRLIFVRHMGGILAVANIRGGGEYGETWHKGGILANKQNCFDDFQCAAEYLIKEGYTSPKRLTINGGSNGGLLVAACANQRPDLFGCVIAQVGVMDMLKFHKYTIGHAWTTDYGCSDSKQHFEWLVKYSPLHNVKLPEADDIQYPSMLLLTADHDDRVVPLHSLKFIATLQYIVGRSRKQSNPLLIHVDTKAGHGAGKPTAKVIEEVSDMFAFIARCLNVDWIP

[3] = target: Dipeptidyl peptidase 2 (Homo sapiens, UniProt Q9UHL4); assay: Inhibition of recombinant human DPP2; outline: as §1
[4] = target: Dipeptidyl peptidase 4 (Homo sapiens, UniProt P27487); assay: Inhibition of human DPP4; outline: as §1
Sequence of Dipeptidyl peptidase 4 (P27487 whole entry): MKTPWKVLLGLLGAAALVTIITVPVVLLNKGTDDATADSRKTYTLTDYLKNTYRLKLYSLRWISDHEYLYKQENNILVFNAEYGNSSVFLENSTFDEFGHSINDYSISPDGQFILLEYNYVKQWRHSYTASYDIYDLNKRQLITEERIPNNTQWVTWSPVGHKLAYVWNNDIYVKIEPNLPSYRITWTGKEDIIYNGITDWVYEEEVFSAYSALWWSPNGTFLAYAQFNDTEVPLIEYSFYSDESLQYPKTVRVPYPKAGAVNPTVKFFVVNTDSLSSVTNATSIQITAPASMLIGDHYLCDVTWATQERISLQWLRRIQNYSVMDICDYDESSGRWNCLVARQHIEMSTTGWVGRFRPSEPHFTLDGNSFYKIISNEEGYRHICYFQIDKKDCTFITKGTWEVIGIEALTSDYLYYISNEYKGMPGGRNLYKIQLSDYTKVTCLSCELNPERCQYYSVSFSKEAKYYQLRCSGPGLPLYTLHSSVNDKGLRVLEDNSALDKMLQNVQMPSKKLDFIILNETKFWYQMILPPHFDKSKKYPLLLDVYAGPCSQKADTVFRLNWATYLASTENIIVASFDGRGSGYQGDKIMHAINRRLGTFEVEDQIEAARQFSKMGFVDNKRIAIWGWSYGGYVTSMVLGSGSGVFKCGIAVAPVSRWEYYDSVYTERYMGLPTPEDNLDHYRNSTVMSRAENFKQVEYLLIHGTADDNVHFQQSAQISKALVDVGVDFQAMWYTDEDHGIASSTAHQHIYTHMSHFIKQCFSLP

[5] = species on record: Homo sapiens; assay: Selectivity index, ratio of IC50 for inhibition of human DPP8 expressed in baculovirus-infected Sf9 cells to IC50 for inhibition of human DPP9
Outline: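 Selectivity is computed as IC50(DPP8)/IC50(DPP9). Each IC50 was measured against recombinant human DPP8 or DPP9 and is the mean of three independent measurements ± standard deviation.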

[6] = species on record: Homo sapiens; assay: Selectivity index, ratio of IC50 for inhibition of human DPP8 expressed in baculovirus using Ala-Pro-7-amino-4-trifluormethylcoumarin as substrate to IC50 for inhibition of human DPP9 expressed in baculovirus using Gly-Pro-AMC as substrate
Outline: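 Ratio of IC50 against recombinant human DPP8 to IC50 against recombinant human DPP9, i.e. IC50(DPP8)/IC50(DPP9). Each IC50 is the mean of 3 independent measurements ± standard deviation.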

SMILES	pIC50 [1]	pIC50 [2]	pIC50 [3]	pIC50 [4]	Ratio IC50 [5]	Ratio IC50 [6]
O=C(CCCCC1SCC2NC(=O)NC21)NCCOCCOC(=O)NC12CC3CC(CC(NCC(=O)N4Cc5cc(F)c(F)cc5C4)(C3)C1)C2 (stereo unspecified)	< 5.00	< 5.00	< 5.30	< 5.00		
O=C(CCCCC1SCC2NC(=O)NC21)NCCOCCNC(=O)NC12CC3CC(CC(NCC(=O)N4Cc5cc(F)c(F)cc5C4)(C3)C1)C2 (stereo unspecified)	< 5.00	< 5.00	< 5.30	< 5.00		
CN(C)c1cccc2c(S(=O)(=O)NCCOCCOC(=O)NC34CC5CC(CC(NCC(=O)N6Cc7cc(F)c(F)cc7C6)(C5)C3)C4)cccc12	< 5.00	< 5.00	< 5.30	< 5.00		
O=C(CCCCC1SCC2NC(=O)NC21)NCCOCCNC(=O)NC12CC3CC(CC(NCC(=O)N4Cc5ccc(F)cc5C4)(C3)C1)C2 (stereo unspecified)	< 5.00	< 5.00	< 5.30	< 5.00		
O=C(CCCCC1SCC2NC(=O)NC21)NCCOCCOC(=O)NC12CC3CC(CC(NCC(=O)N4Cc5ccc(F)cc5C4)(C3)C1)C2 (stereo unspecified)	< 5.00	< 5.00	< 5.30	< 5.00		
O=C(NC12CC3CC(CC(NCC(=O)N4Cc5cc(F)c(F)cc5C4)(C3)C1)C2)OCCOCCNc1ccc([N+](=O)[O-])c2nonc12	< 5.00	< 5.00	< 5.30	5.77		
N[C@@H](CC(=O)N1CCN(C(c2ccc(F)cc2)c2ccc(F)cc2)CC1)C(=O)N1Cc2ccccc2C1					4	
O=C(CCCCC1SCC2NC(=O)NC21)NCCOCCOCCNC(=O)NC12CC3CC(CC(NCC(=O)N4Cc5cc(F)c(F)cc5C4)(C3)C1)C2 (stereo unspecified)	< 5.00	< 5.00	< 5.30	< 5.00		
CN(C)c1cccc2c(S(=O)(=O)NCCOCCOC(=O)NC34CC5CC(CC(NCC(=O)N6Cc7ccc(F)cc7C6)(C5)C3)C4)cccc12	< 5.00	< 5.00	< 5.30	< 5.00		
CC(C)[C@H](N)C(=O)N1CCC[C@H]1B(O)O						3
CC[N+]1=C(/C=C/C=C2/N(CCCCCC(=O)NC34CC5CC(CC(NCC(=O)N6Cc7cc(F)c(F)cc7C6)(C5)C3)C4)c3ccc(S(=O)(=O)O)cc3C2(C)C)C(C)(C)c2cc(S(=O)(=O)[O-])ccc21	< 5.00	< 5.00	< 5.30	< 5.00		
O=C(CCCCC1SCC2NC(=O)NC21)NCCOCCOCCNC(=O)NC12CC3CC(CC(NCC(=O)N4Cc5ccc(F)cc5C4)(C3)C1)C2 (stereo unspecified)	< 5.00	< 5.00	< 5.30	< 5.00		
O=C(NC12CC3CC(CC(NCC(=O)N4Cc5ccc(F)cc5C4)(C3)C1)C2)OCCOCCNc1ccc([N+](=O)[O-])c2nonc12	< 5.00	< 5.00	< 5.30	6.36		
